This is an account of results in PubChem BioAssay.

Test [1] in a line: OD615 S. cerevisiae growth inhibition, permissive medium, pilot counter-assay, permissive growth control for S. cerevisiae lifespan shortening project (AID 705;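 active = growth inhibition above 25% in both replicates, a cutoff set 3 SD above the mean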). The note with it: OD615, 24 h, at 10 µM, stronger effect = higher value. A digest of the protocol: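 Material: engineered DeaD yeast; compound dosing: one dose 10 µM, DMSO 0.25% final; measure: yeast growth inhibition indicated by reduced 24 h OD615; detection: OD615 turbidity read; incubation: cells pre-grown 4 h, then 24 h compound exposure, 30 °C humidified; medium: permissive synthetic complete medium with raffinose and galactose carbon sources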

Test [2] is described as follows: Restrictive medium S. cerevisiae growth inhibition, OD615, pilot screen of yeast lifespan reduction project, restrictive growth control (AID 706;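 active = growth inhibition above a set limit, 3 SD over mean compound inhibition, in both replicates, cut at about 43% in these data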;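 also: modified DeaD lifespan yeast strain shifted to restrictive glucose medium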). The note with it: OD615, 48 h, at 10 µM, stronger effect = higher value. Summed up:
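material = engineered S. cerevisiae DeaD strain | medium = glucose-based CSMM-D restrictive medium | times = 4 h pre-incubation, 48 h exposure at 30 °C | technique = OD615 absorbance reading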

Test [3] is described as follows: viability gain of MRP-1-high H69AR cells under doxorubicin, pilot screen, MRP-1 activator project, CellTiter-Glo, duplicate (AID 807).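 Also: compound pretreatment 18-22 h then 72 h combined with doxorubicin; 0% = doxorubicin alone and 100% = vehicle without doxorubicin.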 As to conditions: H69AR viability with doxorubicin, CellTiter-Glo luminescence; at 10 µM; stronger effect = higher value. For orientation: ATP-based viability assays read luminescence as a measure of living cells.
Test [4] can be described thus: growth suppression of beta-catenin knockout HCT116, pilot screen, human colon tumor cells (AID 823;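 active = cell viability at or below a set limit in both duplicate runs, the limit being the all-compound median minus 4 SD, cut at about 23% in these data, passing the limit was not always enough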;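 also: 0% = wells killed by 20 µM Hyamine and 100% = untreated DMSO cell wells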). As to conditions: CellTiter-Glo, 60 h, at 10 µM, stronger effect = lower value.
Test [5] can be described thus: growth suppression of PTEN-deleted HCT116, pilot screen, cell-based, HCT116 clonal line, CellTiter-Glo (AID 824;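 active = viability at or below 27.92% in each of two runs, the all-compound median minus 4 SD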;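 also: 0% = 20 µM Hyamine control and 100% = vehicle cell control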). As to conditions: 60 h, at 10 µM, stronger effect = lower value.
Test [6] in a line: inhibitors of the yeast RAM network, pilot screen, dse1pr::URA3 reporter, 5-FOA selection (AID 869;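 active = inhibition over a set limit, the all-compound mean plus 3 SD, in both replicate runs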;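 also: 0% = DMSO wells with no growth and 100% = 10 µM 1-NA-PP1 with full growth; RAM network block rescues cells from 5-FOA so hits raise OD615 growth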). As to conditions: S. cerevisiae dse1pr::URA3 5-FOA growth, OD615, 2 d; at 10 µM; stronger effect = higher value; strain carries analog-sensitive mutant Cbk1 kinase.
Test [7] in a line: RAM signaling pathway blockade in yeast – S. cerevisiae, Pdr1DBD-CYC8 efflux-inhibited sensitized strain, primary screen (AID 1298;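 active = RAM network inhibition above 8.4% in each of two replicates, 3 SD over the compound average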;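 also: 0% = DMSO untreated cells without growth and 100% = 10 µM 1-NA-PP1 full growth; higher means more yeast growth rescued from 5-FOA killing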). As to conditions: S. cerevisiae cbk1-as DSE1-URA3 strain, 5-FOA growth OD615, 2 d; at 50 µM; stronger effect = higher value.

Molecules are shown by their SMILES. A number with no mark means an inactive call. Results filed as inconclusive are left out. The source made the active and inactive calls.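 The calls were made as follows, unless noted: active = viability increase at or above a cutoff of the median across tested compounds plus 3 SD (cut at about 8.5% in these data, passing the limit was not always enough); inconclusive = some gains above the cutoff, reason not given; inactive = the rest.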

With `O=C(O)CSCCc1ccccn1`, the growth inhibition in test [1] is 4.38%; in test [2] it was 11.1%. The viability increase in test [3] was -0.02%. Also, the viability in test [4] was 98.3%; in test [5], 99.6%. The inhibition in test [6] is 1.27%. The RAM network inhibition in test [7] is 4.45%.

Turning to `CCS(=O)(=O)NCC(c1cccnc1)N1CCN(c2ccccc2OC)CC1` (stereo unspecified), the growth inhibition was -2.57% in test [1] and -3.32% in test [2]. Further, in test [3], the viability increase was -0.33%. Also, the viability in test [4] was 98.3%; in test [5], 105%. In addition, the inhibition in test [6] is 1.11%. In addition, in test [7], the RAM network inhibition is 3.37%.

Turning to `COC(=O)c1c(C(=O)OC)c2n(c1C)Cc1ccccc1C2`, the results for the growth inhibition in test [1] and in test [2] were -4.47% and -1.14%, respectively. Besides, the viability increase in test [3] is -1.39%. In addition, the viability in test [4] was 86.6%; in test [5] it was 90.2%. The inhibition in test [6] is 1.85%. The RAM network inhibition in test [7] is 1.43%.

With `Cc1nn(C)c(C)c1S(=O)(=O)N(CC(=O)Nc1ccc2c(c1)OCO2)c1ccc(C(C)C)cc1`, the growth inhibition in test [1] was -19.5%; in test [2], -7.85%. In test [3], the viability increase was -2.38%. Besides, the viability is 102% in test [4] and 99.4% in test [5]. Also, the inhibition in test [6] is 2.36%. Moreover, the RAM network inhibition in test [7] was 2.62%.

In the case of `COc1ccccc1-c1nnc(NC(=O)C(C)SC2=NCCS2)s1` (stereo unspecified), the growth inhibition in test [1] was 5.92%; in test [2], 48.7% (active). In addition, the viability increase in test [3] is -4.43%. For the same compound, the viability was 83.4% in test [4] and 91.2% in test [5]. The inhibition in test [6] was -0.115%. Further, in test [7], the RAM network inhibition is 6.22%.

`O=C1CCC(=O)N1CNc1cccnc1`: the growth inhibition in test [1] was -7.25%; in test [2], -12.2%. The viability increase in test [3] is -0.41%. Also, the viability in test [4] was 95.3%; in test [5] it was 103%. For the same compound, the inhibition in test [6] was 0.34%. Further, in test [7], the RAM network inhibition is 5.5%.

As for `NC(=O)c1cccc(S(=O)(=O)N2CC(c3ccccc3)CC2=O)c1` (stereo unspecified), the growth inhibition in test [1] was -15.8%; in test [2] it was -15%. Besides, in test [3], the viability increase was -1.11%. Also, the figures for the viability in test [4] and in test [5] were 99.5% and 96.1%, respectively. Further, the inhibition in test [6] is 0.075%. Further, the RAM network inhibition in test [7] was -0.76%.

As for `CC(C)(C)NC(=O)C1CN(S(=O)(=O)c2ccccc2)CCN1S(=O)(=O)c1ccccc1` (stereo unspecified), the growth inhibition is 5.33% in test [1] and -4.14% in test [2]. Also, in test [3], the viability increase was -1.07%. The viability in test [4] was 97.3%; in test [5], 97.1%. In test [6], the inhibition was 2.74%. Besides, in test [7], the RAM network inhibition was 2.81%.

On to `COc1ccc(N(CC(=O)Nc2ccc3c(c2)OCO3)S(C)(=O)=O)c(OC)c1`, for which the growth inhibition was -12.6% in test [1] and -4.5% in test [2]. Moreover, the viability increase in test [3] was -2.19%. The viability is 97.9% in test [4] and 96.5% in test [5]. The inhibition in test [6] was 1.41%. Moreover, in test [7], the RAM network inhibition is 4.05%.

As for `CCOC(=O)NC(Nc1ncccn1)(C(F)(F)F)C(F)(F)F`, the growth inhibition in test [1] is 0.98%; in test [2], -5.49%. In addition, the viability increase in test [3] is -3.34%. Further, the viability in test [4] was 94.4%; in test [5], 97.5%. In addition, the inhibition in test [6] was 1.17%. In test [7], the RAM network inhibition is 0.47%.

Take `CCCc1nnc(NC(=O)CCC(=O)O)s1`: the growth inhibition in test [1] was -4.72%; in test [2], -1.89%. In addition, in test [3], the viability increase is -1.02%. Also, the viability in test [4] is 92.8%; in test [5] it was 95.4%. Further, in test [6], the inhibition is 0.765%. Also, the RAM network inhibition in test [7] was 0%.

In the case of `O=c1cc(O)c2c(=O)n(-c3ccccc3)c3ccccc3c2o1`, the growth inhibition in test [1] is 8.67%; in test [2], 4.96%. Further, the viability increase in test [3] is -4.59%. Besides, the viability in test [4] was 98.3%; in test [5], 87.1%. For the same compound, in test [6], the inhibition was 0.67%. The RAM network inhibition in test [7] was 0.42%.

`COc1ccc(-n2c(SCC(=O)Nc3cc(C)on3)nc3c(c2=O)SCC3)cc1`: the growth inhibition in test [1] was -13.1%; in test [2], -6.83%. The viability increase in test [3] was 0.28%. Further, the viability in test [4] was 112%; in test [5], 95.5%. The inhibition in test [6] is 4.46%. Besides, the RAM network inhibition in test [7] was 6.81%.

Turning to `O=C(c1ccc(=O)[nH]c1)N(Cc1ccco1)C1(C(=O)NC2CCCCC2)CCCCC1`, the figures for the growth inhibition in test [1] and in test [2] were -20% and -18.9%, respectively. For the same compound, in test [3], the viability increase is -3.3%. Also, the results for the viability in test [4] and in test [5] were 97.2% and 92.5%, respectively. Further, the inhibition in test [6] was 0.61%. Also, the RAM network inhibition in test [7] was 1.87%.

Consider `Cc1cc2oc3c(c(=O)c2cc1C)C(c1ccc(C(C)C)cc1)N(CCCN1CCOCC1)C3=O` (stereo unspecified), for which the growth inhibition was -7.04% in test [1] and -2.79% in test [2]. The viability increase in test [3] is -3.45%. The viability in test [4] is 95.8%; in test [5], 86.5%. In test [6], the inhibition was 1.31%. Also, the RAM network inhibition in test [7] is 4.42%.

As to `Cc1noc(NS(=O)(=O)c2ccc(NC(=O)CSc3nc4c(cc3C#N)CCCC4)cc2)c1C`, the growth inhibition in test [1] was 2.36%; in test [2] it was 3.98%. In test [3], the viability increase is 0.62%. Moreover, the viability is 109% in test [4] and 101% in test [5]. The inhibition in test [6] was 2.52%. In addition, the RAM network inhibition in test [7] is 2.9%.

Turning to `Cc1cc(Nc2cc(F)ccc2C)n2ncnc2n1`, the growth inhibition in test [1] is -2.42%; in test [2], 9.4%. For the same compound, in test [3], the viability increase is -0.28%. The values for the viability in test [4] and in test [5] were 102% and 97.3%, respectively. Further, the inhibition in test [6] is 3.77%. Besides, in test [7], the RAM network inhibition is 4.19%.

Consider `Cc1sc2nc(SCC(=O)N3CCCC3)[nH]c(=O)c2c1C`, for which the growth inhibition in test [1] is -0.89%; in test [2], -6.9%. Also, the viability increase in test [3] was -1.34%. Further, the results for the viability in test [4] and in test [5] were 104% and 98%, respectively. For the same compound, the inhibition in test [6] is 0.26%. Also, in test [7], the RAM network inhibition is 1.77%.

What is called viability is a read-out of living cells in per cent, often relative to untreated cells. A word on the inhibition: it is the change of the read-out against control, counted positive when it falls.
